Experimental data: the RNAGym collection of RNA variant scans (doi:10.1126/science.aae0568)
Fewer inactive variants are shown than the library holds.

B1: tRNA (parent)
chain: GUUCCGUUGGCGUAAUGGUAACGCGUCUCCCUCCUAAGGAGAAGACUGCGGGUUCGAGUCCCGUACGGAACG

Variants of: B1
Assay: yeast fitness relative to wild type (ratio to wild type); higher = fitter; tRNA-Arg(CCU), competitive growth, 37 C, YPD
How it was run: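 A pool of Saccharomyces cerevisiae strains, each with a tRNA-Arg(CCU) gene variant at the native genomic locus, was competed in YPD at 37°C for 24 hours across six parallel replicates. The variants had been chemically synthesised at a 3% per-site mutation rate over 69 sites, and gene amplicons before and after competition were read by 100-nucleotide paired-end sequencing. Darwinian fitness relative to wild type rested on changes in genotype frequencies. Genotypes required ≥ 100 starting reads, and estimates < 0.5 were set to 0.5.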

Row | Variant | yeast fitness
1 | C4A A14C C60G C66U G68A | 0.561
2 | C4A A14G A36C U59A | 0.686
3 | U3G G17C C33A U53G U54A | ≤ 0.5
4 | U3G G44C | 0.739
5 | C4A A36G | 0.87
6 | C4A A65G A69U | 0.617
7 | U3G G68A | 0.851
8 | C4A A21C U54A | ≤ 0.5
9 | C4A C11U | 0.781
10 | U3G C24U C31U A69U | 0.839
11 | C4A C24G G63A C66A | ≤ 0.5
12 | C4A C30G C31U C55A C61G G67A | ≤ 0.5
13 | C4A A20C G50C A65C | ≤ 0.5
14 | C4A C33A | 0.705
15 | C4A C5A C29U G51C | ≤ 0.5
16 | U3G G39A A40G A57U C66U | ≤ 0.5
17 | C4A C29G C34G | 0.782
18 | C4A C60G | 0.61
19 | C4A C60A | 0.676
20 | C4A C5G C27U U53A A69U | ≤ 0.5
21 | U3G C29G A45G | 0.594

Row | Variant | yeast fitness
22 | C4A C22G A40C G67A | 0.61
23 | C4A C5A C11U A20U A69C | ≤ 0.5
24 | C4A A37U G50C | ≤ 0.5
25 | C4A A20U | 0.707
26 | C4A A40G A65G | 0.533
27 | C4A A20U U28A C31U A65U | ≤ 0.5
28 | U3G U16G A21G C29A U32C C33U C34A | 0.788
29 | C4A A45C U47A A70G | ≤ 0.5
30 | C4A C30U A57G A65U | ≤ 0.5
31 | C4A A20G A37U C61A | ≤ 0.5
32 | U3G C62U | 0.873
33 | U3G C62G | 0.739
34 | C4A C34G C66U | 0.576
35 | C4A C5U G17A | ≤ 0.5
36 | C4A C30G C49U | 0.566
37 | C4A C30G C49G | ≤ 0.5
38 | C4A C33A G39A G51C | 0.657
39 | C4A C29G A40U | ≤ 0.5
40 | C4A C33U A37G | ≤ 0.5
41 | U3G G6A A15G C34A A70G | ≤ 0.5
42 | C4A A43U | 0.841

Row | Variant | yeast fitness
43 | C4A C49U C55A C66U | 0.545
44 | C4A C30G G50A | ≤ 0.5
45 | C4A C5A A20U A69C | 0.551
46 | U3G G67A | 0.846
47 | C4A C5U G17A C30U G68C | ≤ 0.5
48 | U3G U8G U19A A69C | ≤ 0.5
49 | U3G U8A C31A A69C A70G | ≤ 0.5
50 | C4A C24U A36U G39C C46G C55A C66G | ≤ 0.5
51 | C4A A36G G44U G51C A65U | ≤ 0.5
52 | C4A A15C U28C C34G | ≤ 0.5
53 | C4A C24U A65C | 0.65
54 | C4A C30G G41C G68A | ≤ 0.5
55 | C4A A21G C49G G63C | 0.538
56 | U3G G17A C30U A69U | ≤ 0.5
57 | C4A C5U | 0.837
58 | C4A C5A | 0.752
59 | C4A G6A C11A C22U C29U C55A G68U | ≤ 0.5
60 | U3G C11U G68A | ≤ 0.5
61 | C4A A20U G44C C60A | ≤ 0.5
62 | C4A A20U C34G C55G C60A | ≤ 0.5
63 | C4A C31A C33G U47A | ≤ 0.5

Row | Variant | yeast fitness
64 | C4A C30U C55U | ≤ 0.5
65 | C4A C11U C22A G23C A40G | ≤ 0.5
66 | C4A C5A G41C G56A C62U A65C | ≤ 0.5
67 | C4A A14G C24U U32G A42U A43G C66U | ≤ 0.5
68 | C4A A14U A20C U28G A70U | ≤ 0.5
69 | C4A A42U G68C | ≤ 0.5
70 | C4A A36G G58C | 0.565
71 | C4A C5U C24G A45U | 0.649
72 | C4A C30G C66A | ≤ 0.5
73 | U3G G17C A42U C62U | ≤ 0.5
74 | U3G C22U A57G C60A | ≤ 0.5
75 | C4A C5G A20G U54A C62U | ≤ 0.5
76 | C4A C30G A40U A45U G48A | ≤ 0.5
77 | C4A C33A C60A U64C | ≤ 0.5
78 | C4A A20U C66U | ≤ 0.5
79 | C4A G6A A65G | 0.56
80 | U3G U8C A43C | ≤ 0.5
81 | U3G C11G C34U C55U | ≤ 0.5
82 | C4A A45U C62U G68A | 0.562
83 | C4A C11G U19G | ≤ 0.5
84 | U3G G48C | 1.06
